Measurements gathered from unrelated publications.
Protocols differ between the studies behind these lines.
F10: Coagulation factor X (F10, Homo sapiens, UniProt P00742)
OfChi-h: Chitinase (OfChi-h, Ostrinia furnacalis, UniProt Q4AE59)
WDR5: WD repeat-containing protein 5 (WDR5, Homo sapiens, UniProt P61964)

| SMILES | target | assay | setting | quantity | value |
| --- | --- | --- | --- | --- | --- |
| CC(=O)N[C@H]1Cc2ccc(cc2)OC/C=C/C[C@@H](C(=O)N[C@@H](CCCNC(=N)N)C(=O)c2nc3ccccc3s2)NC(=O)[C@H](CC(C)C)NC1=O | F10 | enzyme activity, inhibitor, absorbance | with preincubation | IC50 | 0.122 µM |
| CCCCc1ccc(CNc2nc(N(C)C)nc(N(C)C)c2/N=N/c2ccc(Cl)cc2)cc1 | OfChi-h | enzyme activity, inhibitor, fluorescence |  | Ki | 0.0194 µM |
| CC(=O)N[C@H]1Cc2ccc(cc2)OC/C=C\CNC(=O)C[C@@H](C(=O)N[C@@H](CCCNC(=N)N)C(=O)c2nc3ccccc3s2)NC(=O)[C@H](CC(C)C)NC1=O | F10 | enzyme activity, inhibitor, absorbance | with preincubation | IC50 | 3.18 µM |
| C[C@@H]1CN(c2ccc(-c3cc(C(=O)NCCCNC(=O)/C=C/c4[nH]cc(C(=O)N[C@@H](CC(N)=O)c5ccc(F)c(Cl)c5)c4-c4ccc(Cl)cc4F)ccc3F)cc2NC(=O)c2c[nH]c(=O)cc2C(F)(F)F)C[C@H](C)N1C | WDR5 | binding, SPR |  | Kd | 0.0264 µM |
| CN(C)c1nc(NCc2ccc(OC(F)(F)F)cc2)c(/N=N/c2ccc(Cl)cc2)c(N(C)C)n1 | OfChi-h | enzyme activity, inhibitor, fluorescence |  | IC50 | 0.16 µM |
| C[C@@H]1CN(c2ccc(-c3cc(C(=O)NCCOCCOCCOCCOCCNC(=O)Cn4cc(-c5[nH]cc(C(=O)N[C@@H](CC(N)=O)c6ccc(F)c(Cl)c6)c5-c5ccc(Cl)cc5F)cn4)ccc3F)cc2NC(=O)c2c[nH]c(=O)cc2C(F)(F)F)C[C@H](C)N1C | WDR5 | binding, SPR |  | Kd | 0.0375 µM |
| Nc1ncnc2c1ncn2[C@@H]1O[C@H](CO)[C@@H](O)[C@H]1O | Solute carrier family 22 member 12 (SLC22A12, Homo sapiens, UniProt Q96S37) | transporter uptake, inhibitor, radiometric | oocytes | IC50 | > 10000 µM |
| O=C(NO)c1cncc(OS(=O)(=O)Oc2ccc(-n3ccnc3)cc2)c1 | Histone deacetylase 7 (HDAC7, Homo sapiens, UniProt Q8WUI4) | enzyme activity, inhibitor, fluorescence |  | IC50 | 5.07 µM |
